These results are taken from PMC7184531 (Heliyon, 2020).

The target of series [1] is α-Glucosidase from Saccharomyces cerevisiae. Nature of the series: α-Glucosidase inhibitory assay. The conditions noted are these: for IC50: read-out: α-glucosidase inhibition (IC50). In kind it is biochemical.
Series [2] has as its system 3T3-L1 cells. Nature of the series: Cytotoxicity analysis. In kind it is cell-based. The note with it: for % cell viability: MTT assay, 72 h. An outline of the steps:
(§1)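 3T3-L1 cells grown in high-glucose DMEM with 10% FBS and 2 mM glutamine at 37 °C, 5% CO2. Seeded at 1 × 10^4 cells per well with 30 nM insulin in detection medium for 24–48 h. Test compound at 0.01–1000 μg/mL for 72 h. Then MTT (0.5 mg/mL in phosphate buffer) for 4 h, DMSO solubilisation, A570. % viability reported as mean of triplicates ± SD.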
(In general: Tetrazolium dyes change colour on reduction, which living cells bring about.)

Series [3] relates to 3T3-L1 cells. Nature of the series: Glucose consumption assay in 3T3-L1 cells. Format: cell-based. The note with it: Mus musculus.
A short description of a further series: Cytotoxicity analysis. Format: cell-based. The conditions noted are these: mouse, 3T3-L1 cells. An outline of the steps:
as §1

The mark [4] stands for this setting: 3T3-L1, read-out: glucose consumption (IC50, μM).

Read-outs that look alike come from different tables or passages of the source.

For the compound cowanol [Compound 7], the IC50 in series [1] was 18 µM. In the series on 3T3-L1 cells [2], the “% cell viability” value is on record as 100.9%.
As to guttiferone I [Compound 2], the IC50 in series [1] amounted to 13.1 µM. Also, in the series with 3T3-L1 cells [2], the “toxicity to cells (in words)” value was “without causing toxicity to cells” and the “% cell viability” value amounted to 98.7%. Moreover, the “toxicity to cells (in words)” value in the series with 3T3-L1 cells [2] (listed as Guttiferone I) is reported as “without causing toxic effects”.
As usually defined, the viability is a read-out of living cells in per cent, often relative to untreated cells. For the compound `COc1ccc2oc3cccc(O)c3c(=O)c2c1` [Compound 4, 1-hydroxyl-7 methoxyxanthone], the IC50 in the series with 3T3-L1 cells [3] (setting [4]) was 23.2 µM; in series [1], greater than 100 µM. Besides, the viability at 72 h in the series “Cytotoxicity analysis” was determined as 102%.
Take `CN(C)C(=N)N=C(N)N` [Metformin, reference compound]: the IC50 in the series on 3T3-L1 cells [3] (setting [4]) was found to be 45.4 µM; with 3T3-L1 cells [3] (3T3-L1, read-out: glucose consumption (IC50, μg/mL)) it was 6.3 µg/mL. Also, the viability at 72 h in the series “Cytotoxicity analysis” amounted to 99.7%.
As to `CC(C)=CCC/C(C)=C/Cc1c(O)cc2oc3c(O)cccc3c(=O)c2c1O` [Compound 5, mangostinone], the IC50 with 3T3-L1 cells [3] (setting [4]) was 16 µM; in series [1], greater than 100 µM. In addition, the viability at 72 h in the series “Cytotoxicity analysis” came out at 93.1%.
`O=c1c2cc(O)ccc2oc2cccc(O)c12` [Compound 3, 1,7-dihydroxyxanthone]: in series [1], the IC50 is greater than 100 µM. Also, in “Cytotoxicity analysis”, the viability at 72 h came out at 105%.
A word on the % inhibition: it is how much of the control response was suppressed. Read a low % inhibition as little suppression. On to `C[C@H]1O[C@H](O[C@H]2[C@H](O)[C@@H](O)[C@@H](O[C@H]3[C@H](O)[C@@H](O)C(O)O[C@@H]3CO)O[C@@H]2CO)[C@H](O)[C@@H](O)[C@@H]1N[C@H]1C=C(CO)[C@@H](O)[C@H](O)[C@H]1O` (stereo partly drawn) [Acarbose, reference compound], for which the “% inhibition at 200 μg/mL (α-glucosidase)” value in series [1] (final concentration of 200 μg/mL) came out at 98.9%.
For `C[C@H]1C(=O)CC[C@@H]2[C@]1(C)CC[C@H]1[C@@]2(C)CC[C@@]2(C)[C@@H]3CC(C)(C)CC[C@]3(C)CC[C@]12C` [Compound 9, friedelin], the results for the IC50 (with 3T3-L1 cells [3] (setting [4]); in series [1]) were 18.5 µM and greater than 100 µM, respectively. Moreover, the viability at 72 h in the series “Cytotoxicity analysis” was 101%.
